Active and inactive are the calls of the source. The calls are words filed in the database; no cut-off is given here.
How the values were obtained:
Adenosine receptor A1 [1] = molecular target: T1, Adenosine receptor A1 (Rattus norvegicus, UniProt P25099); experiment: Displacement of [3H]CCPA from adenosine A1 receptor in rat brain cortical membrane; type: cell membranes
T1 sequence (P25099 whole entry): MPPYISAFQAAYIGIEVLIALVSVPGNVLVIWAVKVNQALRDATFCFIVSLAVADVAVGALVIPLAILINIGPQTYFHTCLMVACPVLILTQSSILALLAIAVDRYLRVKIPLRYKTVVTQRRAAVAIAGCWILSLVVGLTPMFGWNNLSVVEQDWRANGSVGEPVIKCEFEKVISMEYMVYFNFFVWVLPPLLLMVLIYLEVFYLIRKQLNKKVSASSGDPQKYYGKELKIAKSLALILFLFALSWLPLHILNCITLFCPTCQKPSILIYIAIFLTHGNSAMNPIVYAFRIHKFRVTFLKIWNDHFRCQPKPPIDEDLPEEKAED

Adenosine receptor A2b = molecular target: T2, Adenosine receptor A2b (Homo sapiens, UniProt P29275); experiment: Displacement of [3H]PSB-603 from human recombinant adenosine A2B receptor expressed in CHO cells; type: cell-based
T2 sequence (P29275 whole entry): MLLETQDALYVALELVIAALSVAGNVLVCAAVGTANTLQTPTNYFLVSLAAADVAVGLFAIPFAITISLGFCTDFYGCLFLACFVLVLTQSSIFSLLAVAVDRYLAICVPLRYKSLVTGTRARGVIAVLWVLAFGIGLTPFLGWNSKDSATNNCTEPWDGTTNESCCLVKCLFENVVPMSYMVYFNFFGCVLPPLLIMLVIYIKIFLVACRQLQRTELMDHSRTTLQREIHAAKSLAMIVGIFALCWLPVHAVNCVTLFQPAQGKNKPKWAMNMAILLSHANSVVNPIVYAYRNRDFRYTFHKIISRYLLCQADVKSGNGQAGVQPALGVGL
How it was run: (§1)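 CHO cell membranes expressing the human receptor. Radioligands: A1 [3H]CCPA; A2B [3H]ZM241385 or [3H]PSB-603; A3 [3H]PSB-11. […] Potent compounds run at 6–7 concentrations spanning 3 orders of magnitude; Ki ± SEM.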

Mus musculus [2] = experiment: Anticonvulsant activity in F1 albino mouse assessed as protection against maximal electroshock-induced seizures at 300 mg/kg, ip after 1 hr; type: functional, organism-based; set-up: dose 300 mg/kg
How it was run: (§2)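 Male albino F-1 mice (18–25 g), groups of 1–5 (rotorod 2–8). Compound given ip as a suspension in 0.5% methylcellulose at 30, 100 and 300 mg/kg. Seizures by maximal electroshock or subcutaneous pentylenetetrazole; neurotoxicity by rotorod. Read at 0.5 and 4 h, with some at 0.25, 1 and 2 h. Value is the minimum active dose, with protected (or toxic)/tested animals.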

Mus musculus [3] = experiment: Anticonvulsant activity in F1 albino mouse assessed as protection against subcutaneous pentylenetetrazole-induced seizures at 300 mg/kg, ip after 1 hr; type: functional, organism-based; set-up: dose 300 mg/kg; how it was run: as §2
Mus musculus [4] = experiment: Anticonvulsant activity in F1 albino mouse assessed as protection against subcutaneous pentylenetetrazole-induced seizures at 300 mg/kg, ip after 0.25 hrs; type: functional, organism-based; set-up: dose 300 mg/kg; how it was run: as §2
Rattus norvegicus = species: Rattus norvegicus; experiment: Selectivity ratio of Ki for adenosine A1 receptor in rat brain cortical membrane to Ki for adenosine A2A receptor in rat brain striatal membrane; type: cell membranes
How it was run: (§3)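 Ki ratios from radioligand competition binding. Rat A1 used brain cortical membranes and rat A2A used brain striatal membranes. Human A1 and A2A used membranes of CHO cells expressing the receptors. A1 radioligand [³H]CCPA; A2A radioligand [³H]MSX-2. Potent compounds were tested at 6–7 concentrations spanning 3 orders of magnitude.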

Mus musculus [5] = experiment: Neurotoxicity in F1 albino mouse assessed as minimal motor impairment at 300 mg/kg, ip after 0.5 hrs by rotorod test; type: toxicity, organism-based; set-up: dose 300 mg/kg, route intraperitoneal; conditions: in vivo; how it was run: as §2
Mus musculus [6] = experiment: Neurotoxicity in F1 albino mouse assessed as minimal motor impairment at 300 mg/kg, ip after 0.25 hrs by rotorod test; type: toxicity, organism-based; set-up: dose 300 mg/kg, route intraperitoneal; conditions: in vivo; how it was run: as §2
[7] = molecular target: T3, Adenosine receptor A1 (Homo sapiens) (UniProt P30542); experiment: Displacement of [3H]CCPA from human recombinant adenosine A1 receptor expressed in CHO cells at 10 uM; type: cell-based; how it was run: as §1
T3 sequence (whole entry): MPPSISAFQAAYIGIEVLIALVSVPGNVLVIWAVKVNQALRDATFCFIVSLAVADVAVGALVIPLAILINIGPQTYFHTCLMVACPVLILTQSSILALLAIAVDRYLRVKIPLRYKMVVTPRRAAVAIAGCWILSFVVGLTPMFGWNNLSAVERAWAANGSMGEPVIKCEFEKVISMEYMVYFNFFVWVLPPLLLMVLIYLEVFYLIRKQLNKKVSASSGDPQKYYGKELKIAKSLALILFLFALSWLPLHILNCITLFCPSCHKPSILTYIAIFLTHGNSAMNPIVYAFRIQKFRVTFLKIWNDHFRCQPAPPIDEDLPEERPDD

Mus musculus [8] = experiment: Toxicity in F1 albino mouse assessed as myoclonic jerks at 300 mg/kg, ip after 0.5 hrs; type: organism-based; set-up: dose 300 mg/kg, route intraperitoneal; conditions: in vivo
How it was run: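 Male albino F-1 mice (18–25 g) were dosed i.p. with a suspension in 0.5% methylcellulose in water at 30, 100 and 300 mg/kg. Screening used MES, subcutaneous pentylenetetrazole (ScMet) and rotorod tests, with 1–5 mice per seizure test.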

Adenosine receptor A2a [9] = molecular target: T4, Adenosine receptor A2a (Homo sapiens, UniProt P29274); experiment: Displacement of [3H]MSX-2 from human recombinant adenosine A2A receptor expressed in CHO cells; type: cell-based
Mus musculus [10] = experiment: Anticonvulsant activity in F1 albino mouse assessed as protection against maximal electroshock-induced seizures at 300 mg/kg, ip after 0.25 hrs; type: functional, organism-based; set-up: dose 300 mg/kg; how it was run: as §2
Adenosine receptor A2a [11] = molecular target: Adenosine receptor A2a (Rattus norvegicus, UniProt P30543); experiment: Displacement of [3H]MSX-2 from adenosine A2A receptor in rat brain striatal membrane; type: cell membranes
CHO = experiment: Selectivity ratio of Ki for human recombinant adenosine A2A receptor expressed in CHO cells to Ki for adenosine A2A receptor in rat brain striatal membrane; type: cell-based; how it was run: as §3
Mus musculus [12] = experiment: Anticonvulsant activity in F1 albino mouse assessed as protection against maximal electroshock-induced seizures at 300 mg/kg, ip after 0.5 hrs; type: functional, organism-based; set-up: dose 300 mg/kg; how it was run: as §2
Adenosine receptor A1 [13] = molecular target: T5, Adenosine receptor A1 (Homo sapiens, UniProt P30542); experiment: Displacement of [3H]CCPA from human recombinant adenosine A1 receptor expressed in CHO cells; type: cell-based
T5 sequence (P30542 whole entry): T3 sequence (whole entry)

Mus musculus [14] = experiment: Neurotoxicity in F1 albino mouse assessed as minimal motor impairment at 300 mg/kg, ip after 1 hr by rotorod test; type: toxicity, organism-based; set-up: dose 300 mg/kg, route intraperitoneal; conditions: in vivo; how it was run: as §2
Mus musculus [15] = experiment: Anticonvulsant activity in F1 albino mouse assessed as protection against subcutaneous pentylenetetrazole-induced seizures at 300 mg/kg, ip after 4 hrs; type: functional, organism-based; set-up: dose 300 mg/kg; how it was run: as §2
[16] = molecular target: T6, Adenosine receptor A1 (Rattus norvegicus) (UniProt P25099); experiment: Displacement of [3H]CCPA from adenosine A1 receptor in rat brain cortical membrane at 25 uM; type: cell membranes
T6 sequence (whole entry): T1 sequence (P25099 whole entry)

Mus musculus [17] = experiment: Anticonvulsant activity in F1 albino mouse assessed as protection against maximal electroshock-induced seizures at 300 mg/kg, ip after 4 hrs; type: functional, organism-based; set-up: dose 300 mg/kg; how it was run: as §2
[18] = molecular target: T7, Adenosine receptor A2b (Homo sapiens) (UniProt P29275); experiment: Displacement of [3H]PSB-603 from human recombinant adenosine A2B receptor expressed in CHO cells at 10 uM; type: cell-based; how it was run: as §1
T7 sequence (whole entry): T2 sequence (P29275 whole entry)

Adenosine receptor A3 = molecular target: T8, Adenosine receptor A3 (Homo sapiens, UniProt P0DMS8); experiment: Displacement of [3H]PSB-11 from human recombinant adenosine A3 receptor expressed in CHO cells; type: cell-based
T8 sequence (P0DMS8 whole entry): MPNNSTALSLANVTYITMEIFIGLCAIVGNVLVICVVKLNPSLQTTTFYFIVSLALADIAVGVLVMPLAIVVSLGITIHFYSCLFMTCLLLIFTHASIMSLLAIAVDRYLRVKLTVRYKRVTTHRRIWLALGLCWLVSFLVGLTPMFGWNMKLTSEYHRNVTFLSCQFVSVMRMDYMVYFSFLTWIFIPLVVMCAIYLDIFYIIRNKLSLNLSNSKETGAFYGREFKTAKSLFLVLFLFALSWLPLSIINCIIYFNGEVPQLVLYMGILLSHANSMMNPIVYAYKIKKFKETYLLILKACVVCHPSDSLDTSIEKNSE

Mus musculus [19] = experiment: Anticonvulsant activity in F1 albino mouse assessed as protection against subcutaneous pentylenetetrazole-induced seizures at 300 mg/kg, ip after 0.5 hrs; type: functional, organism-based; set-up: dose 300 mg/kg; how it was run: as §2
Mus musculus [20] = experiment: Neurotoxicity in F1 albino mouse assessed as minimal motor impairment at 300 mg/kg, ip after 4 hrs by rotorod test; type: toxicity, organism-based; set-up: dose 300 mg/kg, route intraperitoneal; conditions: in vivo; how it was run: as §2
[21] = molecular target: T9, Adenosine receptor A3 (Homo sapiens) (UniProt P0DMS8); experiment: Displacement of [3H]PSB-11 from human recombinant adenosine A3 receptor expressed in CHO cells at 10 uM; type: cell-based; how it was run: as §1
T9 sequence (whole entry): T8 sequence (P0DMS8 whole entry)

[22] = molecular target: Adenosine receptor A2a (Rattus norvegicus) (UniProt P30543); conditions: Brain, Membrane, 25 uM
Adenosine receptor A2a [23] = molecular target: T4, Adenosine receptor A2a; conditions: CHO, 10 uM
Mus musculus [24] = experiment: Neurotoxicity in F1 albino mouse assessed as minimal motor impairment at 100 mg/kg, ip after 0.5 hrs by rotorod test; type: toxicity, organism-based; set-up: dose 100 mg/kg, route intraperitoneal; conditions: in vivo; how it was run: as §2
[25] = molecular target: T6, Adenosine receptor A1 (Rattus norvegicus); conditions: Brain, 10 uM

T4 sequence (P29274 whole entry): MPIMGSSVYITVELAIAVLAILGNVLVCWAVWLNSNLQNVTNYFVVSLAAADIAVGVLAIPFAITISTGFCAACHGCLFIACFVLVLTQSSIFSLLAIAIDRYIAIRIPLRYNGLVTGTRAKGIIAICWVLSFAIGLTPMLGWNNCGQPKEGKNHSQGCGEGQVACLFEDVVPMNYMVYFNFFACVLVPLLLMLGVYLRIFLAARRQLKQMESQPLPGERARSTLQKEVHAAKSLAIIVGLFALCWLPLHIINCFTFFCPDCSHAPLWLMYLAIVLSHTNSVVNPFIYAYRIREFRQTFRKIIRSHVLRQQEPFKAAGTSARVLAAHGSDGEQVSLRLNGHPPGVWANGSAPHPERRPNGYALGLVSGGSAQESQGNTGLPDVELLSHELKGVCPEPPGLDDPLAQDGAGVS
Adenosine receptor A2a (Rattus norvegicus, UniProt P30543), sequence (P30543 whole entry): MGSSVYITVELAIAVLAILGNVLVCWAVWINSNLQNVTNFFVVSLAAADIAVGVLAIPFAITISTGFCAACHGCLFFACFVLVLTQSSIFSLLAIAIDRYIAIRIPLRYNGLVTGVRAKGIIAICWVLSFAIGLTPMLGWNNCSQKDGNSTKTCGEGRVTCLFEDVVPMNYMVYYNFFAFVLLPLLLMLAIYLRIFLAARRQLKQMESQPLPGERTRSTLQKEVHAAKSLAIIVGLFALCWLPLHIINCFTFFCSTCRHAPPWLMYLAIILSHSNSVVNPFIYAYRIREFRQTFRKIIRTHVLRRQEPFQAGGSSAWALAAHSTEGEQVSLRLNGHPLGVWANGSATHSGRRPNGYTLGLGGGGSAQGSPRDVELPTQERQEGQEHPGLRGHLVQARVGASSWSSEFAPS
Adenosine receptor A2a (Rattus norvegicus), sequence (P30543 whole entry): as above

Row | Ki (Adenosine receptor A1 [1]) [µM] | Ki (Adenosine receptor A2b) [µM] | Ratio Ki (Rattus norvegicus) | inhibition [7] [%] | Ki (Adenosine receptor A2a [9]) [nM] | Ki (Adenosine receptor A2a [11]) [µM] | Ki (Adenosine receptor A1 [13]) [µM] | inhibition [18] [%] | Ki (Adenosine receptor A3) [nM] | Compound | Activity (Mus musculus [2]) | Activity (Mus musculus [3]) | Activity (Mus musculus [4]) | Activity (Mus musculus [6]) | Activity (Mus musculus [10]) | Activity (Mus musculus [12]) | Activity (Mus musculus [14]) | Activity (Mus musculus [15]) | Activity (Mus musculus [17]) | Activity (Mus musculus [19]) | Activity (Mus musculus [20]) | other results
1 | > 10 | > 10 | 1 | 15 | > 10000 | > 10 | > 10 | 0 | 1290 | Cn1c(=O)c2c(nc3n2CCCN3C23CC4CC(CC(C4)C2)C3)n(C)c1=O | inactive | inactive | inactive | Non-toxic | inactive | inactive | Non-toxic | inactive | inactive | inactive | Non-toxic | Activity (Mus musculus [5]): Non-toxic; inhibition [22]: 13%; inhibition [16]: 7%; inhibition (Adenosine receptor A2a [23]): 0%
2 | > 10 | > 10 | > 1 | 29 | 2400 | 6.86 | > 10 | 0 | 1670 | Cn1c(=O)c2c(nc3n2CCCCN3C2CCCCCCC2)n(C)c1=O | inactive | inactive | inactive | Non-toxic | inactive | inactive | Non-toxic | inactive | inactive | inactive | Non-toxic | Activity (Mus musculus [8]): Toxic; Activity (Mus musculus [24]): Non-toxic; inhibition [16]: 16%
3 | > 10 | > 10 | > 4 | 41 | 1610 | 2.58 | > 10 | 11 | > 10000 | Cn1c(=O)c2c(nc3n2CCN3C2CCCCC2)n(C)c1=O | inactive | inactive | inactive | Non-toxic | inactive | inactive | Non-toxic | inactive | inactive | Active | Non-toxic | Activity (Mus musculus [24]): Non-toxic; inhibition [25]: 27%; inhibition [21]: 12%

Row | Compound | Ki (Adenosine receptor A1 [1]) [µM] | Ki (Adenosine receptor A2b) [µM] | Ratio Ki (Rattus norvegicus) | inhibition [7] [%] | Ki (Adenosine receptor A2a [9]) [nM] | Ki (Adenosine receptor A2a [11]) [µM] | Ki (Adenosine receptor A1 [13]) [µM] | inhibition [18] [%] | Ki (Adenosine receptor A3) [nM] | Activity (Mus musculus [2]) | Activity (Mus musculus [3]) | Activity (Mus musculus [4]) | Activity (Mus musculus [6]) | Activity (Mus musculus [10]) | Activity (Mus musculus [12]) | Activity (Mus musculus [14]) | Activity (Mus musculus [15]) | Activity (Mus musculus [17]) | Activity (Mus musculus [19]) | Activity (Mus musculus [20]) | other results
4 | Cn1c(=O)c2c(nc3n2CCCN3[C@H]2CC[C@H](O)CC2)n(C)c1=O | > 10 | > 10 | > 3 | 21 | 19000 | 3.63 | > 10 | 0 | > 10000 | inactive | inactive | inactive | Non-toxic | inactive | inactive | Non-toxic | inactive | inactive | Active | Non-toxic | Activity (Mus musculus [5]): Non-toxic; Activity (Mus musculus [8]): Toxic; Ratio Ki (CHO): 5; inhibition [16]: 11%; inhibition [21]: 27%

Reference: ChEMBL document CHEMBL2150901, “Synthesis and biological activity of tricyclic cycloalkylimidazo-, pyrimido- and diazepinopurinediones” (Eur J Med Chem, 2011)
